Values after ≈ are worked out from the molar mass of the structure shown.
How the values were obtained:
Enterococcus faecalis = experiment: Antibacterial activity against Enterococcus faecalis STCO-19; assay type: functional
Summary of the method: (§1)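 MIC by microtiter broth dilution. For racemic samples, the measured MIC was divided by two, since only one oxazolidinone enantiomer is antibacterial.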

Staphylococcus aureus = experiment: Antibacterial activity against Staphylococcus aureus SFCO-1a cell line.; assay type: functional; summary of the method: as §1

MIC (Enterococcus faecalis) [µg/mL] | MIC (Staphylococcus aureus) [µg/mL] | Compound
128 (≈ 355 µM) | 64 (≈ 178 µM) | CC(=O)NCC1CN(c2cccc(I)c2)C(=O)O1 (stereo unspecified)
4 (≈ 14.6 µM) | 2 (≈ 7.29 µM) | CC(=O)NC[C@H]1CN(c2ccc3c(c2)CCC3)C(=O)O1
4 (≈ 14.3 µM) | 4 (≈ 14.3 µM) | CC(=O)NCC1CN(c2cccc([N+](=O)[O-])c2)C(=O)O1 (stereo unspecified)
32 (≈ 109 µM) | 32 (≈ 109 µM) | CC(=O)NC[C@H]1CN(c2ccc(C(C)=O)cc2F)C(=O)O1
> 128 | > 128 | COc1cc(OC)cc(N2CC(CNC(C)=O)OC2=O)c1 (stereo unspecified)
32 (≈ 127 µM) | 32 (≈ 127 µM) | CC(=O)NCC1CN(c2cccc(F)c2)C(=O)O1 (stereo unspecified)
2 (≈ 6.44 µM) | 2 (≈ 6.44 µM) | CC(=O)NCC1CN(c2ccc(C(C)=O)c(Cl)c2)C(=O)O1 (stereo unspecified)
4 (≈ 13.7 µM) | 4 (≈ 13.7 µM) | CC(=O)NCC1CN(c2ccc(C(C)=O)c(N)c2)C(=O)O1 (stereo unspecified)
> 128 | > 128 | CC(=O)NC[C@H]1CN(c2ccc3[nH]ccc3c2)C(=O)O1
4 (≈ 14.5 µM) | 2 (≈ 7.24 µM) | CCCc1ccc(N2C[C@H](CNC(C)=O)OC2=O)cc1
> 128 | > 128 | CC(=O)NCC1CN(c2cccc([S+](C)[O-])c2)C(=O)O1 (stereo unspecified)
128 (≈ 463 µM) | 64 (≈ 232 µM) | CCCc1cccc(N2CC(CNC(C)=O)OC2=O)c1 (stereo unspecified)
8 (≈ 26.3 µM) | 16 (≈ 52.6 µM) | CCc1cc(N2CC(CNC(C)=O)OC2=O)ccc1C(C)=O (stereo unspecified)
> 128 | > 128 | CC(=O)NC[C@H]1CN(c2ccc([N+](=O)[O-])cc2[N+](=O)[O-])C(=O)O1
16 (≈ 61 µM) | 8 (≈ 30.5 µM) | CC(=O)NC[C@H]1CN(c2ccc(C)c(C)c2)C(=O)O1
> 128 | > 128 | COc1cc([N+](=O)[O-])ccc1N1C[C@H](CNC(C)=O)OC1=O
> 128 | > 128 | CC(=O)NCC1CN(c2cccc(S(C)(=O)=O)c2)C(=O)O1 (stereo unspecified)
4 (≈ 14.3 µM) | 4 (≈ 14.3 µM) | CSc1ccc(N2CC(CNC(C)=O)OC2=O)cc1 (stereo unspecified)
8 (≈ 22.5 µM) | 4 (≈ 11.3 µM) | CC(=O)NCC1CN(c2ccc(C(C)=O)c(Br)c2)C(=O)O1 (stereo unspecified)
1 (≈ 3.62 µM) | 0.5 (≈ 1.81 µM) | CC(=O)NC[C@H]1CN(c2ccc(C(C)=O)cc2)C(=O)O1 [DUP-721]

Further lines, the molecule ahead of its results:

Compound | MIC (Enterococcus faecalis) [µg/mL] | MIC (Staphylococcus aureus) [µg/mL]
CC(=O)NCC1CN(c2ccc(C(C)=O)c(O)c2)C(=O)O1 (stereo unspecified) | 2 (≈ 6.84 µM) | 2 (≈ 6.84 µM)
CSc1ccc(N2CC(CNC(C)=O)OC2=O)cc1[N+](=O)[O-] (stereo unspecified) | 8 (≈ 24.6 µM) | 8 (≈ 24.6 µM)
CC(=O)NCC1CN(c2cccc(Cl)c2)C(=O)O1 (stereo unspecified) | 128 (≈ 476 µM) | 64 (≈ 238 µM)
C#Cc1ccc(N2C[C@H](CNC(C)=O)OC2=O)c(F)c1 | 128 (≈ 463 µM) | 128 (≈ 463 µM)
CSc1cc(N2CC(CNC(C)=O)OC2=O)ccc1C(C)=O (stereo unspecified) | > 128 | > 128
CC(=O)NCC1CN(c2ccccc2)C(=O)O1 (stereo unspecified) | 128 (≈ 546 µM) | 128 (≈ 546 µM)
CC(=O)NCC1CN(c2c(F)cc(C(C)=O)cc2F)C(=O)O1 (stereo unspecified) | > 128 | > 128
CC(=O)NC[C@H]1CN(c2ccc(C(C)=O)c(C)c2)C(=O)O1 | 1 (≈ 3.44 µM) | 1 (≈ 3.44 µM)
CCCc1cc(N2CC(CNC(C)=O)OC2=O)ccc1C(C)=O (stereo unspecified) | > 128 | > 128
CC(=O)NCC1CN(c2ccc(C(C)=O)c(F)c2)C(=O)O1 (stereo unspecified) | 2 (≈ 6.8 µM) | 1 (≈ 3.4 µM)
CC(=O)NCC1CN(c2cccc(C)c2)C(=O)O1 (stereo unspecified) | 32 (≈ 129 µM) | 32 (≈ 129 µM)
CC(=O)NC[C@H]1CN(c2ccc3ccccc3c2)C(=O)O1 | 8 (≈ 28.1 µM) | 4 (≈ 14.1 µM)
COc1cc(N2CC(CNC(C)=O)OC2=O)ccc1C(C)=O (stereo unspecified) | > 128 | > 128
CC(=O)NCC1CN(c2cccc(N)c2)C(=O)O1 (stereo unspecified) | > 128 | > 128
CSc1cccc(N2CC(CNC(C)=O)OC2=O)c1 (stereo unspecified) | 16 (≈ 57.1 µM) | 16 (≈ 57.1 µM)
CC(=O)NCC1CN(c2cccc(Br)c2)C(=O)O1 (stereo unspecified) | 64 (≈ 204 µM) | 16 (≈ 51.1 µM)
CC(=O)NCC1CN(c2ccc([S+](C)[O-])c([N+](=O)[O-])c2)C(=O)O1 (stereo unspecified) | 8 (≈ 23.4 µM) | 8 (≈ 23.4 µM)
CC(=O)NCC1CN(c2cc(C)cc(C)c2)C(=O)O1 (stereo unspecified) | > 128 | > 128
CC(=O)NCC1CN(c2ccc([S+](C)[O-])c(C)c2)C(=O)O1 (stereo unspecified) | 8 (≈ 25.8 µM) | 8 (≈ 25.8 µM)
CC(=O)NCC1CN(c2ccc(C(C)=O)c(I)c2)C(=O)O1 (stereo unspecified) | 32 (≈ 79.6 µM) | 32 (≈ 79.6 µM)
COc1cccc(N2CC(CNC(C)=O)OC2=O)c1 (stereo unspecified) | 64 (≈ 242 µM) | 64 (≈ 242 µM)
CC(=O)NCC1CN(c2ccc(C(C)=O)c([S+](C)[O-])c2)C(=O)O1 (stereo unspecified) | > 128 | > 128
COc1ccc([N+](=O)[O-])cc1N1C[C@H](CNC(C)=O)OC1=O | > 128 | > 128
CC(=O)NCC1CN(c2ccc([S+](C)[O-])cc2)C(=O)O1 (stereo unspecified) | 4 (≈ 13.5 µM) | 4 (≈ 13.5 µM)
CC(=O)NCC1CN(c2ccc(C(C)=O)c(S(C)(=O)=O)c2)C(=O)O1 (stereo unspecified) | > 128 | > 128
CCc1cccc(N2CC(CNC(C)=O)OC2=O)c1 (stereo unspecified) | 16 (≈ 61 µM) | 16 (≈ 61 µM)
CC(=O)NCC1CN(c2cccc(O)c2)C(=O)O1 (stereo unspecified) | > 128 | > 128
CC(=O)NC[C@H]1CN(c2ccc3c(c2)CCC3=O)C(=O)O1 [PNU-82965] | 2 (≈ 6.94 µM) | 2 (≈ 6.94 µM)

Reference: ChEMBL document CHEMBL1126182, “Antibacterials. synthesis and structure-activity studies of 3-aryl-2-oxooxazolidines. 4. Multiply-substituted aryl derivatives” (1992)
